Active and inactive are the calls of the source. The rule behind the calls is not given here.
Experiments:
Rattus norvegicus [1] = assay: Half life in rat at 1 mg/kg, iv; type: ADME, organism-based; conditions: in vivo
Outline: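 Rats given 1 mg/kg intravenously; vehicle DMSO, Tween 80, normal saline; values are the average of three determinations.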

[2] = Tmax in rat at 3 mg/kg, po; type: ADME, organism-based; conditions: in vivo
Outline: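 Rats were given compound at 1 mg/kg iv or 3 mg/kg po. Vehicle was DMSO, Tween 80 and normal saline. Values are the average of three determinations.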

Rattus norvegicus [3] = assay: AUC (0 to infinity) in rat at 3 mg/kg, po; type: ADME, organism-based; set-up: dose 3 mg/kg, time infinity, route oral; conditions: in vivo
Outline: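 Rats dosed orally at 3 mg/kg; vehicle DMSO, Tween 80, normal saline; values are the average of three determinations.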

[4] = Drug metabolism in mouse liver microsomes assessed as (S)-N-(4-amino-5-(4-(4-hydroxyphenoxy)phenyl)-6-methylene-7,8-dihydro-6H-pyrimido[5,4-b]pyrrolizin-7-yl)acrylamide formation after 3 hrs; type: ADME, microsome
[5] = Drug metabolism in rat liver microsomes assessed as (S,E)-N-(4-amino-6-methylene-5-(4-phenoxyphenyl)-7,8-dihydro-6H-pyrimido[5,4-b]pyrrolizin-7-yl)-3-hydroxyacrylamide formation after 3 hrs; type: ADME, microsome
[6] = Drug metabolism in mouse liver microsomes assessed as (S)-4-(4-(4,7-diamino-6-methylene-7,8-dihydro-6H-pyrimido[5,4-b]pyrrolizin-5-yl)phenoxy)phenol formation after 3 hrs; type: ADME, microsome
TMD8 [7] = assay: Antiproliferative activity against human TMD8 cells after 72 hrs by MTT assay; type: functional, cell-based; conditions: TMD8, 72 h
Outline: (§1)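 Cells grown in RPMI-1640 with FBS at 37 °C, 5% CO2. Seeded and grown 2 h, then treated with various concentrations in PBS solution, each in triplicate, and cultured a further 72 h. Viability read by MTT. IC50 from the Logit method, given as mean ± SD of three independent determinations.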

Ramos = assay: Antiproliferative activity against human Ramos cells after 72 hrs by MTT assay; type: functional, cell-based; outline: as §1
[8] = target: Receptor tyrosine-protein kinase erbB-4 (Homo sapiens, UniProt Q15303); assay: Inhibition of recombinant human ErbB4 using Poly(Glu, Tyr) 4:1 as substrate after 1 hr by ELISA
Outline: (§2)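 Kinase activity was measured by ELISA on wells precoated with 20 µg/mL poly(Glu,Tyr) 4:1. Enzyme was incubated with compound in 50 mM HEPES pH 7.4, 20 mM MgCl2, 0.1 mM MnCl2, 0.2 mM Na3VO4, 1 mM DTT with 5 µM ATP at 37 °C for 1 h. Phosphotyrosine was detected with PY99 antibody, HRP secondary and OPD, read at A492. IC50 is the mean of duplicates.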

[9] = target: T1, Tyrosine-protein kinase Tec (Homo sapiens, UniProt P42680); assay: Inhibition of recombinant human TEC using Poly(Glu, Tyr) 4:1 as substrate after 1 hr by ELISA; outline: as §2
T1 sequence (P42680 whole entry): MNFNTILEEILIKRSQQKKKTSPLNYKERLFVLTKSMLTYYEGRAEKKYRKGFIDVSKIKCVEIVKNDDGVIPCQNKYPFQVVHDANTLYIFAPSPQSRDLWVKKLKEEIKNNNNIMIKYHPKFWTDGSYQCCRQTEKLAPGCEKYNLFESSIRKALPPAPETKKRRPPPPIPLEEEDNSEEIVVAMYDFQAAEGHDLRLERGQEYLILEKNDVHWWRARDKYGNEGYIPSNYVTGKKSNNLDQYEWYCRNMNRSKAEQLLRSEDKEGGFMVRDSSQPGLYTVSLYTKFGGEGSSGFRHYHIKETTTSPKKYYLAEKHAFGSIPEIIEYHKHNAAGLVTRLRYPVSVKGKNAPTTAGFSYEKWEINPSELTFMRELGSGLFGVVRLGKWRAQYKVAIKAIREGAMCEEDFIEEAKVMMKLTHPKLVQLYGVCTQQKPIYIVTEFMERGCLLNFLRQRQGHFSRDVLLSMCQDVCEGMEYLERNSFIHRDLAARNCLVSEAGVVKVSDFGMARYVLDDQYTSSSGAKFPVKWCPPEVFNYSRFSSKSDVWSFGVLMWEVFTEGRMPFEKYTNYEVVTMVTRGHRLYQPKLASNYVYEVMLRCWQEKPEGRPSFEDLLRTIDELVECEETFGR

[10] = target: T2, Tyrosine-protein kinase TXK (Homo sapiens, UniProt P42681); assay: Inhibition of recombinant human TXK using Poly(Glu, Tyr) 4:1 as substrate after 1 hr by ELISA; outline: as §2
T2 sequence (P42681 whole entry): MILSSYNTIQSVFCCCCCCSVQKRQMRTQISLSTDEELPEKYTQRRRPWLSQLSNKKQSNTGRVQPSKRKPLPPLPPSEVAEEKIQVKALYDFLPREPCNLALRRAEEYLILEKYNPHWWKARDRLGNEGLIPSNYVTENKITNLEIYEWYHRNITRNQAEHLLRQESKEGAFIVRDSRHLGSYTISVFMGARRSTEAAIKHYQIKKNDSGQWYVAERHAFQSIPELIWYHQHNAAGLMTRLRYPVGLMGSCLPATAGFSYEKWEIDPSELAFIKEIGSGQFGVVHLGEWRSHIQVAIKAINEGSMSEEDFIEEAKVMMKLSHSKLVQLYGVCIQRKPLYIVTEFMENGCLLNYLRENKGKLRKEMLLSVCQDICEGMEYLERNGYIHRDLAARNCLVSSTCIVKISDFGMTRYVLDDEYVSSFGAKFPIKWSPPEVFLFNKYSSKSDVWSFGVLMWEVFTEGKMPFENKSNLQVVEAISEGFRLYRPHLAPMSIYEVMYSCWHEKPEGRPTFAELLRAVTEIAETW

[11] = target: Proto-oncogene tyrosine-protein kinase receptor Ret (Homo sapiens, UniProt P07949); assay: Inhibition of recombinant human RET using Poly(Glu, Tyr) 4:1 as substrate after 1 hr by ELISA
[12] = target: Platelet-derived growth factor receptor beta (Homo sapiens, UniProt P09619); assay: Inhibition of recombinant human PDGFR-beta using Poly(Glu, Tyr) 4:1 as substrate after 1 hr by ELISA
[13] = target: Macrophage colony-stimulating factor 1 receptor (Homo sapiens, UniProt P07333); assay: Inhibition of recombinant human CSF1R using Poly(Glu, Tyr) 4:1 as substrate after 1 hr by ELISA; outline: as §2
TMD8 [14] = assay: Cell cycle arrest in human TMD8 cells assessed as accumulation at G1 phase at 1 nM after 48 hrs by propidium iodide staining-based flow cytometric method (reference value: 51.33%); type: functional
TMD8 [15] = assay: Cell cycle arrest in human TMD8 cells assessed as accumulation at G2 phase at 1 nM after 48 hrs by propidium iodide staining-based flow cytometric method (reference value: 14.53%); type: functional
Mus musculus [16] = assay: In vivo inhibition of BTK autophosphorylation at Y223 in human TMD8 cells xenografted in CB17 SCID nude mouse at 15 mg/kg, […] by Western blot method; type: functional, organism-based
Mus musculus [17] = assay: In vivo inhibition of BTK in human TMD8 cells xenografted in CB17 SCID nude mouse assessed as decrease in PLCgamma2 phosphorylation at Y759 at 15 mg/kg, […] by Western blot method; type: functional, organism-based
[18] = target: Tyrosine-protein kinase BTK (Homo sapiens, UniProt Q06187); conditions: TMD8, 1 to 100 nM
Sequence of Tyrosine-protein kinase BTK (Q06187 whole entry): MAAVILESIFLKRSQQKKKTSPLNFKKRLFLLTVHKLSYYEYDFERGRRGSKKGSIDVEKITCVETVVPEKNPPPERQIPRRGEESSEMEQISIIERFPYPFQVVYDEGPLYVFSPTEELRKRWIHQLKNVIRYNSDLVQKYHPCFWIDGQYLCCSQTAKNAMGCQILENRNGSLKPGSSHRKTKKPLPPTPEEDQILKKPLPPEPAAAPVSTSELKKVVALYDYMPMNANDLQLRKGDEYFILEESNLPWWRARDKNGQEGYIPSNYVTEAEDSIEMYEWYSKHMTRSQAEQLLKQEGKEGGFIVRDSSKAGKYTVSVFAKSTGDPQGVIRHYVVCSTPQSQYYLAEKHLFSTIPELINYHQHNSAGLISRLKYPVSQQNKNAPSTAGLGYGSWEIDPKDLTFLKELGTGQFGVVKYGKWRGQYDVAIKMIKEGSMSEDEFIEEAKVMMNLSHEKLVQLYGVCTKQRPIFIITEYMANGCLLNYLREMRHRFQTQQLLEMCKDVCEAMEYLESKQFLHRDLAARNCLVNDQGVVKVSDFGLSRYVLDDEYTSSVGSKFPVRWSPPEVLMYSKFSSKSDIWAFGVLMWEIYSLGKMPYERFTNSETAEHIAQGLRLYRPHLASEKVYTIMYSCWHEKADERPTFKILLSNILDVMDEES

Sequence of Proto-oncogene tyrosine-protein kinase receptor Ret (P07949 whole entry): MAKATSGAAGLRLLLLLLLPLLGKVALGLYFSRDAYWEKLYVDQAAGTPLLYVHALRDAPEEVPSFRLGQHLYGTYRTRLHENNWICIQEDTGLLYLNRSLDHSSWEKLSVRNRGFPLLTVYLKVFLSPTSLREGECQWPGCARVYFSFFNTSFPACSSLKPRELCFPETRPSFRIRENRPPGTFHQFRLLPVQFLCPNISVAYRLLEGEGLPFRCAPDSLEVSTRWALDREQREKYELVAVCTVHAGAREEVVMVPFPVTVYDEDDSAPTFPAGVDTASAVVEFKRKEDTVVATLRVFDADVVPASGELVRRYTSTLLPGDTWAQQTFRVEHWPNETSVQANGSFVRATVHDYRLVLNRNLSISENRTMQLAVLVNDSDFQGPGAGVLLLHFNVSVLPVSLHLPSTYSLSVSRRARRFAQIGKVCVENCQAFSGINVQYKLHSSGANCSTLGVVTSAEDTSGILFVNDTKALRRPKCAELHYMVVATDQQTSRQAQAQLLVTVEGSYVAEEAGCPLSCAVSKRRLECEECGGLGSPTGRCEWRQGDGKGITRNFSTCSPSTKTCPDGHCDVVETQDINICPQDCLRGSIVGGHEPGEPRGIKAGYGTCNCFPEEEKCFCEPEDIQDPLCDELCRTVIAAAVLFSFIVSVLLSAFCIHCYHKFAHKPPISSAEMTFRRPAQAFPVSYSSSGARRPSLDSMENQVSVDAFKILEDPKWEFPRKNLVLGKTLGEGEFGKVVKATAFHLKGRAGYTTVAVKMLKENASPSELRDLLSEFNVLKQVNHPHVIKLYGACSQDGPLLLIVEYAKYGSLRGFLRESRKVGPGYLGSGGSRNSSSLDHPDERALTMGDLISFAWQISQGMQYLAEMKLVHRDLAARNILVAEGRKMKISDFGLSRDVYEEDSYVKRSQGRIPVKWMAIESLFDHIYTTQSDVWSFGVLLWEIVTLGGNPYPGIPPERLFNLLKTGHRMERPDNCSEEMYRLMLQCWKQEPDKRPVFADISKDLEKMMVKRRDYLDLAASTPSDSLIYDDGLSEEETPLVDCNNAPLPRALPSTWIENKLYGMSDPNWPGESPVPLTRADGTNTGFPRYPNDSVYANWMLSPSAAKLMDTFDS
Sequence of Macrophage colony-stimulating factor 1 receptor (P07333 whole entry): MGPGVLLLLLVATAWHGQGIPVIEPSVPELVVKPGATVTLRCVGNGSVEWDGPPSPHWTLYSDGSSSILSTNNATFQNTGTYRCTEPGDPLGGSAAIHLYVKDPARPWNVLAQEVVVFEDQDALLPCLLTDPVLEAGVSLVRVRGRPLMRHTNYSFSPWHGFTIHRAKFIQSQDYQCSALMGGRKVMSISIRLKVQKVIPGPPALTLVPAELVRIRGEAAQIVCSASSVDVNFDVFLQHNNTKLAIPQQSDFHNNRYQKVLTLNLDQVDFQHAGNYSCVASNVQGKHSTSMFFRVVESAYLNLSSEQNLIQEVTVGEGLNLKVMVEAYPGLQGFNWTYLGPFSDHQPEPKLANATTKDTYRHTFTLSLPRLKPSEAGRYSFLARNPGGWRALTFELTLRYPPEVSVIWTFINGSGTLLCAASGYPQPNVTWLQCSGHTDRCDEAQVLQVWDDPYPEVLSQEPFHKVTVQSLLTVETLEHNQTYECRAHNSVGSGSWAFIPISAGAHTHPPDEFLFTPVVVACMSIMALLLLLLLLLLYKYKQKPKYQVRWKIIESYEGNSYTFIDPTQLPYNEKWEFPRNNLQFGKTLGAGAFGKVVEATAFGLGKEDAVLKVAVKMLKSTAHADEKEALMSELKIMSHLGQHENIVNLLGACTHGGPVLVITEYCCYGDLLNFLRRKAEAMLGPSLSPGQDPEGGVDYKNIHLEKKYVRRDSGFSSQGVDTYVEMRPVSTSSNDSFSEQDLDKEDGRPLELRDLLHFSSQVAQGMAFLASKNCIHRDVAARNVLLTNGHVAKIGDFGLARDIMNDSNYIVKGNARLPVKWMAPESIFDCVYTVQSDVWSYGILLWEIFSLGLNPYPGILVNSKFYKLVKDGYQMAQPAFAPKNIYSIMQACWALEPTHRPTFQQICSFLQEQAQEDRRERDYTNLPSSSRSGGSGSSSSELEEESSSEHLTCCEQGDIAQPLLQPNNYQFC
Sequence of Receptor tyrosine-protein kinase erbB-4 (Q15303 whole entry): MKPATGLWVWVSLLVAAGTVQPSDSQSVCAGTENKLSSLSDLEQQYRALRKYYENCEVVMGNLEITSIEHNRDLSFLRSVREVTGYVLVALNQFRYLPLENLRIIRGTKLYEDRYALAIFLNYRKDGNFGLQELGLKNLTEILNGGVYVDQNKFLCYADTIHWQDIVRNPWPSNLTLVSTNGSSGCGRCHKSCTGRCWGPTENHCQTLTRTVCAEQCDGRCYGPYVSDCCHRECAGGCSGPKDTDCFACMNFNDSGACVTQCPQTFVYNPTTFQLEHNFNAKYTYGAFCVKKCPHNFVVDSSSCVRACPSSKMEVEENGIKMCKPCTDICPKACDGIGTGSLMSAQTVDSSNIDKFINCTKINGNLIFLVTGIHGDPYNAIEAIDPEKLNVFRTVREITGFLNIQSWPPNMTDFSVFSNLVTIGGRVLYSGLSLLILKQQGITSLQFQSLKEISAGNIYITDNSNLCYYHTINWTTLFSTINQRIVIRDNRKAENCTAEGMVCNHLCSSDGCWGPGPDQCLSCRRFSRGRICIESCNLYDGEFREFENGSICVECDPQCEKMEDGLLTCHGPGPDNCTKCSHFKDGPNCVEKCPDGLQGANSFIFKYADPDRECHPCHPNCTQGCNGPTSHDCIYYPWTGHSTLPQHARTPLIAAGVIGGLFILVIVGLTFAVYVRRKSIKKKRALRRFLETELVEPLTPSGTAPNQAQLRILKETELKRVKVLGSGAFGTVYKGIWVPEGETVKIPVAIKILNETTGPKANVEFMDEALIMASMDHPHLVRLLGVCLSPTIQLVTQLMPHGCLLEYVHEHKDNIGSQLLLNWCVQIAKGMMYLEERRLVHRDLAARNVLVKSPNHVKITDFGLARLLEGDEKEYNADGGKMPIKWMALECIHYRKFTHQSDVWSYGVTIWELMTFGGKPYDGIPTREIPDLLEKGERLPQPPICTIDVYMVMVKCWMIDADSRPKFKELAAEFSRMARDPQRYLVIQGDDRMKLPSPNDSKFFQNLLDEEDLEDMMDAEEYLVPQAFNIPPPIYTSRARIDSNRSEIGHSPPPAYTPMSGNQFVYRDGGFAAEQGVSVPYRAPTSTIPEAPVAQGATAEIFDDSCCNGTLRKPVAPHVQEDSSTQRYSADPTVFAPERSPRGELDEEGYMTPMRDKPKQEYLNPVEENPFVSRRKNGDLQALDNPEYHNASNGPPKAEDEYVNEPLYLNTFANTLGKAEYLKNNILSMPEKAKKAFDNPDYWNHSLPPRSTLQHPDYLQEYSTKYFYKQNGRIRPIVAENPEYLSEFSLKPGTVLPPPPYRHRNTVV

Q: For `C=CC(=O)N[C@@H]1Cn2c(c(-c3ccc(Oc4ccccc4)cc3)c3c(N)ncnc32)C1=C`, which t1/2 (Rattus norvegicus [1]) is on record?
A: 34.2 min

Q: What about the Tmax [2] of the same compound?
A: 15 min

Q: What about the AUC (Rattus norvegicus [3]) of the same compound?
A: 211 ng·h/mL

Q: What about the Drug metabolism [4] of the same compound?
A: Metabolite_Detected

Q: What about the Drug metabolism [5] of the same compound?
A: Metabolite_Detected

Q: What about the Drug metabolism [6] of the same compound?
A: Metabolite_Detected

Q: And the IC50 (TMD8 [7])?
A: 16 nM

Q: What about the IC50 (Ramos) of the same compound?
A: 5030 nM

Q: What about the IC50 [8] of the same compound?
A: 0.6 nM

Q: What about the IC50 [9] of the same compound?
A: 1.4 nM

Q: And the IC50 [10]?
A: 2.5 nM

Q: And the IC50 [11]?
A: 20.3 nM

Q: And the IC50 [12]?
A: 215 nM

Q: And the IC50 [13]?
A: > 1000 nM

Q: And the Activity (TMD8 [14])?
A: 57.41%

Q: What about the Activity (TMD8 [15]) of the same compound?
A: 17.32%

Q: What about the inhibition (Mus musculus [16]) of the same compound?
A: Active

Q: What about the inhibition (Mus musculus [17]) of the same compound?
A: Active

Q: And the inhibition [18]?
A: Active

From ChEMBL document CHEMBL4184325, “Discovery of 4,7-Diamino-5-(4-phenoxyphenyl)-6-methylene-pyrimido[5,4- b]pyrrolizines as Novel Bruton's Tyrosine Kinase Inhibitors” (J Med Chem, 2018)
